ChEMBL document CHEMBL1145430, “Synthesis and simple 18F-labeling of 3-fluoro-5-(2-(2-(fluoromethyl)thiazol-4-yl)ethynyl)benzonitrile as a high affinity radioligand for imaging monkey brain metabotropic glutamate subtype-5 receptors with positron emission tomography” (J Med Chem, 2007)

How the values were obtained:
[1] = biological target: 5-hydroxytryptamine receptor 1A (Homo sapiens, UniProt P08908); assay: Displacement of [3H]8-OH-DPAT from 5HT1A receptor
[2] = biological target: 5-hydroxytryptamine receptor 1B (Homo sapiens, UniProt P28222); assay: Displacement of [3H]GR-125743 from 5HT1B receptor
Chain of 5-hydroxytryptamine receptor 1B (P28222 whole entry): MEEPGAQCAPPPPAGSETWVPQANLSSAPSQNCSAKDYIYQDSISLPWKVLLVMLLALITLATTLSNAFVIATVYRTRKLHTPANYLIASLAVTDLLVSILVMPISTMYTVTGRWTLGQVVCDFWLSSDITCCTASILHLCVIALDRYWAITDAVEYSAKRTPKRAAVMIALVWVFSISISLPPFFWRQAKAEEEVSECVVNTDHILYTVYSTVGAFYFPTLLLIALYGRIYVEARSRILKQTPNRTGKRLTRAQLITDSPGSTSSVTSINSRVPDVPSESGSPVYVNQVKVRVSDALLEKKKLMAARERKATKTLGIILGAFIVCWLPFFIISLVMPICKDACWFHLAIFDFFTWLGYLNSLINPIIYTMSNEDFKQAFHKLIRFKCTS

[3] = biological target: 5-hydroxytryptamine receptor 1D (Homo sapiens, UniProt P28221); assay: Displacement of [3H]GR-125743 from 5HT1D receptor
[4] = biological target: 5-hydroxytryptamine receptor 1E (Homo sapiens, UniProt P28566); assay: Displacement of [3H]5-HT from 5HT1E receptor
[5] = biological target: 5-hydroxytryptamine receptor 2A (Homo sapiens, UniProt P28223); assay: Displacement of [3H]ketanserin from 5HT2A receptor
[6] = biological target: 5-hydroxytryptamine receptor 2B (Homo sapiens, UniProt P41595); assay: Displacement of [3H]LSD from 5HT2B receptor
[7] = biological target: 5-hydroxytryptamine receptor 2C (Homo sapiens, UniProt P28335); assay: Displacement of [3H]mesulergine from 5HT2C receptor
[8] = biological target: Serotonin 3 (5-HT3) receptor; assay: Displacement of [3H]zacopride from 5HT3 receptor; type: protein-complex assay, Homo sapiens
[9] = biological target: 5-hydroxytryptamine receptor 5A (Homo sapiens, UniProt P47898); assay: Displacement of [3H]LSD from 5HT5A receptor
[10] = biological target: 5-hydroxytryptamine receptor 6 (Homo sapiens, UniProt P50406); assay: Displacement of [3H]LSD from 5HT6 receptor
[11] = biological target: 5-hydroxytryptamine receptor 7 (Homo sapiens, UniProt P34969); assay: Displacement of [3H]LSD from 5HT7 receptor
[12] = Lipophilicity, log D of the compound; type: physicochemical; settings: octanol/water
Procedure, shortened: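 Partition of the [18F]-labeled radioligand between n-octanol and sodium phosphate buffer (0.15 M, pH 7.4) was measured, following a general method described earlier.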

[13] = biological target: Metabotropic glutamate receptor 5 (Rattus norvegicus, UniProt P31424); assay: Displacement of […] from mGluR5 in rat brain membrane; type: cell membranes
Chain of Metabotropic glutamate receptor 5 (P31424 whole entry): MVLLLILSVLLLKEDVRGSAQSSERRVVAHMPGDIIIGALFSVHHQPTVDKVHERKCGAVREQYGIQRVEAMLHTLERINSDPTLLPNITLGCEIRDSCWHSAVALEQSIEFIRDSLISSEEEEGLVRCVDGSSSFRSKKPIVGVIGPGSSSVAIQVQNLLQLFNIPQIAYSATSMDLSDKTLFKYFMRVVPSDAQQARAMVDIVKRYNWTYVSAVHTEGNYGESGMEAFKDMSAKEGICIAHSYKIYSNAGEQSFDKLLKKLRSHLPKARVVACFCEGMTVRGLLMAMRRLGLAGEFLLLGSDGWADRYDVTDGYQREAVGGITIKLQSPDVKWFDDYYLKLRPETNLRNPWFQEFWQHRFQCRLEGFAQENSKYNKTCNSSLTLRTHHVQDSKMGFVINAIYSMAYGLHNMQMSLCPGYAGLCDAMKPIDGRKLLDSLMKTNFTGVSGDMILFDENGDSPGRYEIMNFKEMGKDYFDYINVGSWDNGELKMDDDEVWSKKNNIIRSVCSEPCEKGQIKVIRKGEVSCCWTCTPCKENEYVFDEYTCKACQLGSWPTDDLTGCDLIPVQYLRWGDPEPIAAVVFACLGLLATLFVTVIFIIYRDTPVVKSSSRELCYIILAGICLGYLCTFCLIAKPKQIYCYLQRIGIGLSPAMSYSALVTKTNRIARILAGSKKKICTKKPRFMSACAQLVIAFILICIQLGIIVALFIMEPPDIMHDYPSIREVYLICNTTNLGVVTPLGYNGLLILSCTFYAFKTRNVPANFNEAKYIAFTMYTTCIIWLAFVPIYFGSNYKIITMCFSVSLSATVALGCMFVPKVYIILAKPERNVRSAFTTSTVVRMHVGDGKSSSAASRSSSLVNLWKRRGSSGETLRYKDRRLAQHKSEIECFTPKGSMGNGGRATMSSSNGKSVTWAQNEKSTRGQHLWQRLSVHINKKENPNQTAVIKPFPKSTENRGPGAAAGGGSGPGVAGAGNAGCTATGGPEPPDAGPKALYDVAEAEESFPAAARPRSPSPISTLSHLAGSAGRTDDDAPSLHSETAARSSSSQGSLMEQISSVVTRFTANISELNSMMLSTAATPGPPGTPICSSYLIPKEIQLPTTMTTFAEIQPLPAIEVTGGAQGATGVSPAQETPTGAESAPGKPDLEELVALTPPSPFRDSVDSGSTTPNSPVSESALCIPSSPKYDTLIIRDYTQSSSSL
Procedure, shortened: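 Competition binding against [³H]MPEPy in rat whole-brain membranes (minus cerebellum and brainstem), homogenized in 50 mM Tris-HCl/saline pH 7.5, pelleted at 39 800 g. Membranes 5 mg/800 µL final. Competitor from 10 mM ethanol stock, final 0.01 nM to 1 mM. Incubated 1 h at 22 °C, filtered on PEI-soaked GF/B, washed with cold saline, scintillation counted. Three determinations.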

[14] = biological target: Metabotropic glutamate receptor 1 (Homo sapiens, UniProt Q13255); assay: Binding affinity at mGluR1
[15] = biological target: Metabotropic glutamate receptor 2 (Homo sapiens, UniProt Q14416); assay: Binding affinity at mGluR2
[16] = biological target: Metabotropic glutamate receptor 4 (Homo sapiens, UniProt Q14833); assay: Binding affinity at mGluR4
[17] = biological target: Metabotropic glutamate receptor 6 (Homo sapiens, UniProt O15303); assay: Binding affinity at mGluR6
[18] = biological target: Metabotropic glutamate receptor 8 (Homo sapiens, UniProt O00222); assay: Binding affinity at mGluR8
[19] = biological target: Alpha-1A adrenergic receptor (Homo sapiens, UniProt P35348); assay: Displacement of [3H]prazosin from adrenergic alpha-1A receptor
Chain of Alpha-1A adrenergic receptor (P35348 whole entry): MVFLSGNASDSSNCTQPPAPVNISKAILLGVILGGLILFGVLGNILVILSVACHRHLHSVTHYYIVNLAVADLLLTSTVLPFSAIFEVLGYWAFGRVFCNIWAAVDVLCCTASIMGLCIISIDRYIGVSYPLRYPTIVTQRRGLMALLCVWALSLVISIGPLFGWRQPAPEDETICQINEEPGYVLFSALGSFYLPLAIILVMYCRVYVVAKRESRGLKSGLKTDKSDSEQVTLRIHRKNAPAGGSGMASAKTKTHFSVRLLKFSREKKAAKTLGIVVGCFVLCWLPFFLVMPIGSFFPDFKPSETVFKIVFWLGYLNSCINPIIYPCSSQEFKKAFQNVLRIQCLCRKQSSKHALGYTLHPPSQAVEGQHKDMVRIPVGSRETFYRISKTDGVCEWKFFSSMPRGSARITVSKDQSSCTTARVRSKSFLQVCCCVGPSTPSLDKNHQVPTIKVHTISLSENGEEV

[20] = biological target: Alpha-1B adrenergic receptor (Homo sapiens, UniProt P35368); assay: Displacement of [3H]prazosin from adrenergic alpha-1B receptor
[21] = biological target: Alpha-2A adrenergic receptor (Homo sapiens, UniProt P08913); assay: Displacement of [3H][…] from adrenergic alpha2A receptor
[22] = biological target: Alpha-2B adrenergic receptor (Homo sapiens, UniProt P18089); assay: Displacement of [3H][…] from adrenergic alpha-2B receptor
[23] = biological target: Alpha-2C adrenergic receptor (Homo sapiens, UniProt P18825); assay: Displacement of [3H][…] from adrenergic alpha-2C receptor
Chain of Alpha-2C adrenergic receptor (P18825 whole entry): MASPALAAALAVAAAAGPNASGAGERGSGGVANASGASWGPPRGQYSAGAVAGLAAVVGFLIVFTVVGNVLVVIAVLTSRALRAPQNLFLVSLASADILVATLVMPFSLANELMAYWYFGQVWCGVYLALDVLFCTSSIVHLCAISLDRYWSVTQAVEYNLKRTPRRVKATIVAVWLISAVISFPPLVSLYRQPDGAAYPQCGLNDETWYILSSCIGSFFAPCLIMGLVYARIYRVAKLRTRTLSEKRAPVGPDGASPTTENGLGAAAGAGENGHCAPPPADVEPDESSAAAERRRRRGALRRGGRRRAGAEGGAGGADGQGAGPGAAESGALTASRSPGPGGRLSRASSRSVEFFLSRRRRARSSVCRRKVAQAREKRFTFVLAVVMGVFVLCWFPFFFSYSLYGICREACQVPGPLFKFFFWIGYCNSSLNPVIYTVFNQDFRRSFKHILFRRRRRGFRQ

[24] = biological target: Beta-1 adrenergic receptor (Homo sapiens, UniProt P08588); assay: Displacement of [125I]pindolol from adrenergic beta-1 receptor
[25] = biological target: Beta-2 adrenergic receptor (Homo sapiens, UniProt P07550); assay: Displacement of [125I]pindolol from adrenergic beta-2 receptor
[26] = biological target: D(1A) dopamine receptor (Homo sapiens, UniProt P21728); assay: Displacement of [3H]SCH-23390 from dopamine D1 receptor
[27] = biological target: D(2) dopamine receptor (Homo sapiens, UniProt P14416); assay: Displacement of [3H]N-methylspiperone from dopamine D2 receptor
Chain of D(2) dopamine receptor (P14416 whole entry): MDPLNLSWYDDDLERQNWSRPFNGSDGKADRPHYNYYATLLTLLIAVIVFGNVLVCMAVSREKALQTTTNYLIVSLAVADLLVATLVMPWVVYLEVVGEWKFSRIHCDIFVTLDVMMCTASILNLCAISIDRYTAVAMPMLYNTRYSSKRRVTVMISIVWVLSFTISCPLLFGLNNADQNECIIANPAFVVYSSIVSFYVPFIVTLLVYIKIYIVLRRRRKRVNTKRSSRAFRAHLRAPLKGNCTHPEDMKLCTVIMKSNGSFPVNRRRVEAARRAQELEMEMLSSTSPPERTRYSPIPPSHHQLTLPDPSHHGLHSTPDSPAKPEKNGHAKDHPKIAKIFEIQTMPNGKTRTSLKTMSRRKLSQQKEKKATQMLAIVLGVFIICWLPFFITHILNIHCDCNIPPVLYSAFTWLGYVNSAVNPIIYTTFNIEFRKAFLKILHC

[28] = biological target: D(3) dopamine receptor (Homo sapiens, UniProt P35462); assay: Displacement of [3H]N-methylspiperone from dopamine D3 receptor
[29] = biological target: D(4) dopamine receptor (Homo sapiens, UniProt P21917); assay: Displacement of [3H]N-methylspiperone from dopamine D4 receptor
[30] = biological target: D(1B) dopamine receptor (Homo sapiens, UniProt P21918); assay: Displacement of radiolabeled SKF-38393 from dopamine D5 receptor
[31] = biological target: Sigma non-opioid intracellular receptor 1 (Homo sapiens, UniProt Q99720); assay: Binding affinity to sigma1 receptor
Chain of Sigma non-opioid intracellular receptor 1 (Q99720 whole entry): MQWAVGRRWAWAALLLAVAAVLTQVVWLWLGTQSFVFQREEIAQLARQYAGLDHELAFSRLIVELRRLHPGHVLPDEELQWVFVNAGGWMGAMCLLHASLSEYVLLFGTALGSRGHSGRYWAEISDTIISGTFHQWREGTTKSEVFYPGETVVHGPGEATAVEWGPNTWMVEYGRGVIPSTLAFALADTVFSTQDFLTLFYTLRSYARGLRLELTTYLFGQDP

[32] = Displacement of [3H]MK-801 from NMDA receptor; parameters: species or system Homo sapiens
[33] = biological target: Muscarinic acetylcholine receptor M1 (Homo sapiens, UniProt P11229); assay: Displacement of [3H]QNB from muscarinic M1 receptor
[34] = biological target: Muscarinic acetylcholine receptor M2 (Homo sapiens, UniProt P08172); assay: Displacement of [3H]QNB from muscarinic M2 receptor
[35] = biological target: Muscarinic acetylcholine receptor M3 (Homo sapiens, UniProt P20309); assay: Displacement of [3H]QNB from muscarinic M3 receptor
[36] = biological target: Muscarinic acetylcholine receptor M4 (Homo sapiens, UniProt P08173); assay: Displacement of [3H]QNB from muscarinic M4 receptor
[37] = biological target: Muscarinic acetylcholine receptor M5 (Homo sapiens, UniProt P08912); assay: Displacement of [3H]QNB from muscarinic M5 receptor
Chain of Muscarinic acetylcholine receptor M5 (P08912 whole entry): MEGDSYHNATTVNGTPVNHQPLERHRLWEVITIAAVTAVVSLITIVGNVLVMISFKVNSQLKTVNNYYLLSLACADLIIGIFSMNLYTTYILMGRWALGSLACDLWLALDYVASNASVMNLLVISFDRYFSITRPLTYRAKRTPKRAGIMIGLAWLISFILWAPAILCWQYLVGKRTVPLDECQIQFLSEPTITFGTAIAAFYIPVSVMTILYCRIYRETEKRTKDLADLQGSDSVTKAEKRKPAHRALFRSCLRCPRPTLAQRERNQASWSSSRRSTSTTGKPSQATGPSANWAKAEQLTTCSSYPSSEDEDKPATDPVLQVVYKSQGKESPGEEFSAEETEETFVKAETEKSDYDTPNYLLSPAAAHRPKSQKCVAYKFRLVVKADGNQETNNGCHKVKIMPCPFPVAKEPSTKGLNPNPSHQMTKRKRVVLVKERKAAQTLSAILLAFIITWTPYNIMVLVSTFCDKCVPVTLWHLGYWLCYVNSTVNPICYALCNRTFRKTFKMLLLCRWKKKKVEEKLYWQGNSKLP

[38] = biological target: Delta-type opioid receptor (Homo sapiens, UniProt P41143); assay: Displacement of [3H]DADLE from delta opioid receptor
[39] = biological target: Mu-type opioid receptor (Homo sapiens, UniProt P35372); assay: Displacement of [3H]diprenorphine from mu opioid receptor
Chain of Mu-type opioid receptor (P35372 whole entry): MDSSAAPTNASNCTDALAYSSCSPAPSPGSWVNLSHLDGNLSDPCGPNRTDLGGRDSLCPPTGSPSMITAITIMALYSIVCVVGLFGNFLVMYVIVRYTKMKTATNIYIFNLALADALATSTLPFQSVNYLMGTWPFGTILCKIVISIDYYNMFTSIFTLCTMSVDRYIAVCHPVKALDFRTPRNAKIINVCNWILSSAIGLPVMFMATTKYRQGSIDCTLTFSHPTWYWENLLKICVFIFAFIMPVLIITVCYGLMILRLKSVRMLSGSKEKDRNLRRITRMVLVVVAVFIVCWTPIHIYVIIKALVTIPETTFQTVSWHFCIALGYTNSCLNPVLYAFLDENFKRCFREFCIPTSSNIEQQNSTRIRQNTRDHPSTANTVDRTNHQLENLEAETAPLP

[40] = biological target: Kappa-type opioid receptor (Homo sapiens, UniProt P41145); assay: Displacement of [3H]bremazocine from kappa opioid receptor
Chain of Kappa-type opioid receptor (P41145 whole entry): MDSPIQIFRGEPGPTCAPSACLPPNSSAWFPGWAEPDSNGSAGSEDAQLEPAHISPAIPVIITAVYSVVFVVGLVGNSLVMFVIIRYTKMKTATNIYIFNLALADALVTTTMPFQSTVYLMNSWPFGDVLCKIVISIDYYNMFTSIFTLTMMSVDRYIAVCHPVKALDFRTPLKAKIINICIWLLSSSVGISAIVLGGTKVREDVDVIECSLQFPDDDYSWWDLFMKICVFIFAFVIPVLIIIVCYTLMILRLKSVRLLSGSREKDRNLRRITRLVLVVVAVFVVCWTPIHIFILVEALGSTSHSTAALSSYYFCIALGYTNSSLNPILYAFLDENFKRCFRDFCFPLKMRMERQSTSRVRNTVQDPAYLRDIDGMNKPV

[41] = biological target: Sodium-dependent dopamine transporter (Homo sapiens, UniProt Q01959); assay: Displacement of [3H]WIN-35428 from DAT
[42] = biological target: Sodium-dependent noradrenaline transporter (Homo sapiens, UniProt P23975); assay: Displacement of [3H]nisoxitine from NET
[43] = biological target: Sodium-dependent serotonin transporter (Homo sapiens, UniProt P31645); assay: Displacement of [3H]citalopram from SERT
[44] = biological target: Histamine H1 receptor (Homo sapiens, UniProt P35367); assay: Binding affinity to histamine H1 receptor
Chain of Histamine H1 receptor (P35367 whole entry): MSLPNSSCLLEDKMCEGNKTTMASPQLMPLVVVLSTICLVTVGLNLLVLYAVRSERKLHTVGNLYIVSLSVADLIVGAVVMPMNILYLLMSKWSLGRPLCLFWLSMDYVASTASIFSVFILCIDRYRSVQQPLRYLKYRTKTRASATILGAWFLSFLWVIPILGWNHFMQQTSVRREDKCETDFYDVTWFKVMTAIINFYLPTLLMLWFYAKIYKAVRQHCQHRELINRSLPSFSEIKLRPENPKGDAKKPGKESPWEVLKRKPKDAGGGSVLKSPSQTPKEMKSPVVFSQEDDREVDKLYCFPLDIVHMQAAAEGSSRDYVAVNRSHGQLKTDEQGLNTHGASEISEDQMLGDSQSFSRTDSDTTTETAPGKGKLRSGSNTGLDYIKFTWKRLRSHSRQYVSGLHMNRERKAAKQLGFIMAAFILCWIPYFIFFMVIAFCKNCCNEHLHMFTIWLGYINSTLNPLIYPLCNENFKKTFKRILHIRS

[45] = biological target: Histamine H2 receptor (Homo sapiens, UniProt P25021); assay: Binding affinity to from histamine H2 receptor
[46] = biological target: Histamine H3 receptor (Homo sapiens, UniProt Q9Y5N1); assay: Binding affinity to histamine H3 receptor
[47] = biological target: Histamine H4 receptor (Homo sapiens, UniProt Q9H3N8); assay: Binding affinity to histamine H4 receptor

SMILES: N#Cc1cc(F)cc(C#Cc2csc(CF)n2)c1
- Ki [1]: > 10 µM
- Ki [2]: > 10 µM
- Ki [3]: > 10 µM
- Ki [4]: > 10 µM
- Ki [5]: > 10 µM
- Ki [6]: > 10 µM
- Ki [7]: > 10 µM
- Ki [8]: > 10 µM
- Ki [9]: > 10 µM
- Ki [10]: > 10 µM
- Ki [11]: > 10 µM
- logD [12]: 2.18
- IC50 [13]: 36 pM
- Ki [14]: > 10 µM
- Ki [15]: > 10 µM
- Ki [16]: > 10 µM
- Ki [17]: > 10 µM
- Ki [18]: > 10 µM
- Ki [19]: > 10 µM
- Ki [20]: > 10 µM
- Ki [21]: > 10 µM
- Ki [22]: > 10 µM
- Ki [23]: > 10 µM
- Ki [24]: > 10 µM
- Ki [25]: > 10 µM
- Ki [26]: > 10 µM
- Ki [27]: > 10 µM
- Ki [28]: > 10 µM
- Ki [29]: > 10 µM
- Ki [30]: > 10 µM
- Ki [31]: > 10 µM
- Ki [32]: > 10 µM
- Ki [33]: > 10 µM
- Ki [34]: > 10 µM
- Ki [35]: > 10 µM
- Ki [36]: > 10 µM
- Ki [37]: > 10 µM
- Ki [38]: > 10 µM
- Ki [39]: > 10 µM
- Ki [40]: > 10 µM
- Ki [41]: > 10 µM
- Ki [42]: > 10 µM
- Ki [43]: > 10 µM
- Ki [44]: > 10 µM
- Ki [45]: > 10 µM
- Ki [46]: > 10 µM
- Ki [47]: > 10 µM

SMILES: FCc1nc(C#Cc2cccc(F)c2)cs1
- IC50 [13]: 480 pM

SMILES: COc1cccc(C#Cc2csc(CF)n2)c1
- IC50 [13]: 520 pM
